Experimental data from ChEMBL document CHEMBL2086284, “(Z)-1-aryl-3-arylamino-2-propen-1-ones, highly active stimulators of tubulin polymerization: synthesis, structure-activity relationship (SAR), tubulin polymerization, and cell growth inhibition studies” (J Med Chem, 2012).
Activity calls are given as the source filed them. No cut-off for these calls is given here.

Experiments:
[1] = test system: DU-145; experiment: Cytotoxicity against androgen receptor-deficient human DU145 cells after 96 hrs by trypan blue exclusion assay; type: functional, cell-based; conditions: DU-145, 96 h
Method in brief: (§1)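 Cells grown in DMEM or RPMI with 10% FBS and penicillin-streptomycin. Seeded at 1.0 × 10^5 cells/mL/well in 6-well dishes; compounds were added 24 h later at various concentrations. Viable cells were counted by trypan blue exclusion from duplicate wells after 96 h of treatment, giving a dose-response endpoint.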

[2] = test system: K562; experiment: Cytotoxicity against human K562 cells after 96 hrs by trypan blue exclusion assay; type: functional, cell-based; conditions: K562, 96 h; method in brief: as §1
[3] = test system: BT-20; experiment: Cytotoxicity against estrogen receptor-deficient human BT20 cells after 96 hrs by trypan blue exclusion assay; type: functional, cell-based; conditions: BT-20, 96 h; method in brief: as §1
[4] = test system: MCF7; experiment: Cytotoxicity against human MCF7 cells expressing estrogen receptor after 96 hrs by trypan blue exclusion assay; type: functional, cell-based; conditions: MCF7, 96 h; method in brief: as §1
[5] = test system: SK-BR-3; experiment: Cytotoxicity against estrogen receptor-deficient human SKBR3 cells after 96 hrs by trypan blue exclusion assay; type: functional, cell-based; conditions: SK-BR-3, 96 h; method in brief: as §1
[6] = test system: BT-474; experiment: Cytotoxicity against human BT474 cells expressing estrogen receptor after 96 hrs by trypan blue exclusion assay; type: functional, cell-based; conditions: BT-474, 96 h; method in brief: as §1
[7] = test system: HeLa; experiment: Induction of mitotic arrest in human HeLa cells assessed as increase of phosphorylated histone H3 at Ser10 level at 1 uM after 24 hrs by Western blotting relative to control; type: functional
Method in brief: (§2)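 HeLa treated with 1 μM and harvested at set times. Pellets were frozen, then lysed in HEPES/Triton X-100/NaCl buffer, pH 7.5, with phosphatase and protease inhibitors. Blots were probed sequentially for phospho-histone H3 (Ser10), histone H3, cyclin B1, PLK-1 and BubR1, with GAPDH as loading control. Antibodies: primary 1:1000, secondary 1:10,000. Fold increase is relative to control. N=3.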

[8] = test system: MIA PaCa-2; experiment: Cytotoxicity against human MIAPaCa2 cells after 96 hrs by trypan blue exclusion assay; type: functional, cell-based; conditions: MIA PaCa-2, 96 h; method in brief: as §1
[9] = test system: A549; experiment: Cytotoxicity against human A549 cells after 96 hrs by trypan blue exclusion assay; type: functional, cell-based; conditions: A549, 96 h; method in brief: as §1
[10] = test system: HeLa; experiment: Cytotoxicity against human HeLa cells after 96 hrs by trypan blue exclusion assay; type: functional, cell-based; method in brief: as §1
[11] = Cytotoxicity against human COLO320 cells after 96 hrs by trypan blue exclusion assay; type: functional, cell-based; conditions: COLO 320, 96 h; method in brief: as §1
[12] = test system: PANC-1; experiment: Cytotoxicity against human PANC1 cells after 96 hrs by trypan blue exclusion assay; type: functional, cell-based; conditions: PANC-1, 96 h; method in brief: as §1
[13] = test system: SK-MEL-28; experiment: Cytotoxicity against human SK-MEL-28 cells after 96 hrs by trypan blue exclusion assay; type: functional, cell-based; conditions: SK-MEL-28, 96 h; method in brief: as §1
[14] = Cytotoxicity against human HTB-126 cells after 96 hrs by trypan blue exclusion assay; type: functional, cell-based; conditions: HTB126, 96 h; method in brief: as §1
[15] = test system: Caco-2; experiment: Cytotoxicity against human Caco2 cells after 96 hrs by trypan blue exclusion assay; type: functional, cell-based; conditions: Caco-2, 96 h; method in brief: as §1
[16] = test system: Raji; experiment: Cytotoxicity against human Raji cells after 96 hrs by trypan blue exclusion assay; type: functional, cell-based; method in brief: as §1
[17] = test system: SNU-5; experiment: Cytotoxicity against human SNU5 cells after 96 hrs by trypan blue exclusion assay; type: functional, cell-based; conditions: SNU-5, 96 h; method in brief: as §1
[18] = test system: NCI-N87; experiment: Cytotoxicity against human NCI-N87 cells after 96 hrs by trypan blue exclusion assay; type: functional, cell-based; conditions: NCI-N87, 96 h; method in brief: as §1
[19] = test system: HCT-15; experiment: Cytotoxicity against human HCT15 cells after 96 hrs by trypan blue exclusion assay; type: functional, cell-based; conditions: HCT-15, 96 h; method in brief: as §1
[20] = Cytotoxicity against human MES-SA cells after 96 hrs by trypan blue exclusion assay; type: functional, cell-based; method in brief: as §1
[21] = Cytotoxicity against human MESSA/DX5 cells after 96 hrs by trypan blue exclusion assay; type: functional, cell-based; conditions: MES-SA/Dx5, 96 h; method in brief: as §1
[22] = test system: DU-145; experiment: Cell cycle arrest in human DU145 cells assessed as accumulation at G2/M phase after 24 hrs using propidium iodide staining by FACS analysis; type: functional, cell-based
Method in brief: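 DU145 plated at 1.0 × 10^6 cells per dish, treated 24 h later for 24 h across a range of concentrations. Cells were fixed in ice-cold 70% ethanol, stained with propidium iodide plus RNase A for 30 min at 37 °C, and DNA content was read by flow cytometry. Phases: G1 (2N), S (>2N<4N), G2/M (4N). N=3.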

[23] = test system: DU-145; experiment: Cell cycle arrest in human DU145 cells assessed as accumulation at G2/M phase at 2.5 uM by propidium iodide staining based FACS analysis; type: functional; conditions: TDE = time-dependent effect
Method in brief: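 DU145 plated at 1.0 × 10^6 cells/dish and dosed 24 h later at 2.5 μM. Floating and trypsinised cells were pooled at 24, 48 and 72 h, fixed in ice-cold 70% ethanol for at least 24 h, stained 30 min at 37 °C with propidium iodide and RNase A, and analysed for DNA content by flow cytometry.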

[24] = test system: HeLa; experiment: Induction of mitotic arrest in human HeLa cells assessed as increase of phosphorylated histone H3 at Ser10 level at 1 uM after 6 hrs by Western blotting; type: functional, cell-based; method in brief: as §2
[25] = test system: HeLa; experiment: Induction of mitotic arrest in human HeLa cells assessed as increase of phosphorylated cyclin B1 level at 1 uM after 6 hrs by Western blotting relative to control; type: functional; method in brief: as §2
[26] = test system: HeLa; experiment: Induction of mitotic arrest in human HeLa cells assessed as increase of phosphorylated Bcl2 level at 1 uM after 24 hrs by Western blotting relative to control; type: functional
[27] = test system: HeLa; experiment: Induction of mitotic arrest in human HeLa cells assessed as increase of phosphorylated PLK1 level at 1 uM after 6 hrs by Western blotting relative to control; type: functional; method in brief: as §2
[28] = test system: HeLa; experiment: Induction of mitotic arrest in human HeLa cells assessed as increase of phosphorylated BUBR1 level at 1 uM after 6 hrs by Western blotting relative to control; type: functional; method in brief: as §2
[29] = test system: HeLa; experiment: Induction of apoptosis in human HeLa cells assessed as cleavage of PARP at 1 uM after 24 hrs by Western blot analysis; type: functional, cell-based
Method in brief: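 HeLa exposed to 1.0 μM for a time course. Lysates were resolved on 10% SDS-PAGE, blotted to nitrocellulose and probed with anti-PARP (primary 1:1000, secondary 1:10,000), with ECL detection. Cleaved PARP was taken as the apoptosis/caspase-3 marker. N=3.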

[30] = test system: HeLa; experiment: Inhibition of cytoplasmic microtubule polymerization in human HeLa cells at 0.5 uM after 18 hrs by FITC-conjugated DAPI staining based fluorescence microscopy; type: cell-based
Method in brief: (§3)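 HeLa grown on glass coverslips and exposed for 18 h to test agent (0.25 or 0.5 μM), paclitaxel or vincristine (0.005 μM), or DMSO. Cells were fixed in 4% paraformaldehyde, blocked, permeabilised, and stained with FITC anti-α-tubulin (1:400) and then DAPI (0.5 ug/mL). Mitotic spindles or interphase cytoplasmic microtubules were scored by fluorescence microscopy at 100x.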

[31] = test system: HeLa; experiment: Induction of mitotic arrest in human HeLa cells assessed as unbound chromosome outside metaphase plate at 0.25 uM after 18 hrs by FITC-conjugated DAPI staining based fluorescence microscopy; type: functional, cell-based; method in brief: as §3
[32] = test system: HeLa; experiment: Induction of mitotic arrest in human HeLa cells assessed as dispersed chromosome spread with three or more tubulin bundles at 0.5 uM after 18 hrs by FITC-conjugated DAPI staining based fluorescence microscopy; type: functional, cell-based; method in brief: as §3
[33] = test system: HeLa; experiment: Inhibition of cytoplasmic microtubule polymerization in human HeLa cells at 0.005 uM after 18 hrs by FITC-conjugated DAPI staining based fluorescence microscopy; type: cell-based; method in brief: as §3
[34] = Drug resistant, ratio of IC50 for human MESSA/DX5 cells to IC50 for human MESSA cells; type: functional, MES-SA
Method in brief: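 MES-SA uterine sarcoma cells and the P-glycoprotein-expressing multidrug-resistant MES-SA/DX5 sub-line were grown in DMEM or RPMI with 10% FBS. Cells were plated in 6-well dishes at 1.0 × 10^5 cells/mL/well, dosed at various concentrations 24 h later, and exposed for 96 h. Viable cells were counted by trypan blue exclusion from duplicate wells. The resistant/parental IC50 ratio was taken.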

[35] = test system: HeLa; experiment: Induction of mitotic arrest in human HeLa cells assessed as unbound chromosome outside metaphase plate at 0.005 uM after 18 hrs by FITC-conjugated DAPI staining based fluorescence microscopy; type: functional, cell-based; method in brief: as §3

Structure (SMILES): COc1ccc(N/C=C\C(=O)c2cc(OC)c(OC)c(OC)c2Br)cc1O
- IC50 [1]: 60 nM
- IC50 [2]: 100 nM
- IC50 [3]: 750 nM
- IC50 [4]: 400 nM
- IC50 [5]: 300 nM
- IC50 [6]: 100 nM
- fold change (FC) [7]: 121
- IC50 [8]: 800 nM
- IC50 [9]: 900 nM
- IC50 [10]: 200 nM
- IC50 [11]: 150 nM
- IC50 [12]: 200 nM
- IC50 [13]: 200 nM
- IC50 [14]: 100 nM
- IC50 [15]: 250 nM
- IC50 [16]: 200 nM
- IC50 [17]: 250 nM
- IC50 [18]: 300 nM
- IC50 [19]: 40 nM
- IC50 [20]: 250 nM
- IC50 [21]: 500 nM
- Activity [22]: Dose-dependent effect
- Activity [23]: tde
- Activity [24]: Active
- fold change (FC) [25]: 2.5
- fold change (FC) [26]: 88
- fold change (FC) [27]: 2.5
- fold change (FC) [28]: 2.95
- Activity [29]: Active
- inhibition [30]: inactive
- Activity [31]: Active
- Activity [32]: Active

Structure (SMILES): COc1cc(C(=O)/C=C\Nc2ccc3[nH]ccc3c2)cc(OC)c1OC
- IC50 [1]: 200 nM
- IC50 [2]: 500 nM

Structure (SMILES): COc1cc(OC)c(N/C=C\C(=O)c2cc(OC)c(OC)c(OC)c2)c(OC)c1
- IC50 [1]: 75000 nM
- IC50 [2]: 50000 nM

Structure (SMILES): COc1ccc(N/C=C\C(=O)c2cc(OC)c(OC)c(OC)c2[N+](=O)[O-])cc1
- IC50 [1]: 600 nM
- IC50 [2]: 600 nM

Structure (SMILES): COc1cc(C(=O)/C=C\Nc2ccc(Cl)cc2)cc(OC)c1OC
- IC50 [1]: 500 nM
- IC50 [2]: 250 nM

Structure (SMILES): COc1ccc(N/C=C\C(=O)c2cc(OC)c(OC)c(OC)c2)cc1O
- IC50 [1]: 100 nM
- IC50 [2]: 100 nM

Structure (SMILES): CC(=O)O[C@H]1C(=O)[C@@]2(C)[C@H]([C@H](OC(=O)c3ccccc3)[C@]3(O)C[C@H](OC(=O)[C@H](O)[C@@H](NC(=O)c4ccccc4)c4ccccc4)C(C)=C1C3(C)C)[C@]1(OC(C)=O)CO[C@@H]1C[C@@H]2O [PACLITAXEL]
- inhibition [33]: inactive
- Ratio IC50 [34]: >100
- IC50 [20]: 4 nM
- IC50 [21]: 750 nM
- Activity [35]: Active

Structure (SMILES): COc1ccc(N/C=C\C(=O)c2cc(OC)c(OC)c(OC)c2)cc1N
- IC50 [1]: 100 nM
- IC50 [2]: 250 nM

Structure (SMILES): COc1ccc(N/C=C\C(=O)c2c(OC)cc(OC)cc2OC)c(OC)c1
- IC50 [1]: 75000 nM
- IC50 [2]: 75000 nM

Structure (SMILES): COc1ccc(N/C=C\C(=O)c2cc(OC)c(OC)c(OC)c2Br)cc1
- IC50 [1]: 200 nM
- IC50 [2]: 250 nM

Structure (SMILES): COc1cc(C(=O)/C=C\Nc2ccccc2O)c(Br)c(OC)c1OC
- IC50 [1]: 250 nM
- IC50 [2]: 200 nM

Structure (SMILES): COc1cc(OC)c(C(=O)/C=C\Nc2ccc(Cl)cc2)c(OC)c1
- IC50 [1]: 25000 nM
- IC50 [2]: 25000 nM

Structure (SMILES): COc1ccc(C(=O)/C=C\Nc2cc(OC)c(OC)c(OC)c2)cc1
- IC50 [1]: 50000 nM
- IC50 [2]: 75000 nM

Structure (SMILES): COc1cc(C(=O)/C=C\Nc2cc(O)ccc2Cl)cc(OC)c1OC
- IC50 [1]: 750 nM
- IC50 [2]: 2500 nM

Structure (SMILES): COc1ccc(N/C=C\C(=O)c2cc(OC)c(OC)c(OC)c2)cc1F
- IC50 [1]: 250 nM
- IC50 [2]: 250 nM

Structure (SMILES): COc1cc(C(=O)/C=C\Nc2ccccc2O)cc(OC)c1OC
- IC50 [1]: 250 nM
- IC50 [2]: 500 nM

Structure (SMILES): COc1cc(C(=O)/C=C\Nc2ccc3cc[nH]c3c2)cc(OC)c1OC
- IC50 [1]: 100 nM
- IC50 [2]: 200 nM

Structure (SMILES): COc1cc(C(=O)/C=C\Nc2ccc3[nH]c(C)cc3c2)cc(OC)c1OC
- IC50 [1]: 600 nM
- IC50 [2]: 750 nM
